C8 TRAIL sens: sensitizes caspase-8 expressing cells to TRAIL; hit rate 1% among 360,000; inhibition (viability loss, TRAIL sensitization), % at 10 µM; NB7+C8 cells + TRAIL, ATPlite viability luminescence;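 active = compounds causing at least 50% loss of cell viability in the single-dose screen, relative to plate controls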
beta cell repl: inducers of beta-cell replication in MIN6 cells; MIN6 cells proliferation, ATPlite luminescence, 48 h; cells starved in 0.2% serum; 100% = growth in 10% serum; proliferation, % at 10 µM; hit rate 0.29% among 330,000; AID 2380;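 active = compounds whose signal lies at least 3.5 SD above the mean of all wells on their plate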
FLuc inh counter: Photinus pyralis luciferase inhibition counter-screen | P08659 | ATPLite firefly luciferase biochemical luminescence, 10 min | inhibition, % at 10 µM | hit rate 1.5% among 200,000 | AID 1006;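 active = inhibition above about 50% when tested at 10 µM, limit read from the data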
Target sequence (P08659 whole entry, looked up): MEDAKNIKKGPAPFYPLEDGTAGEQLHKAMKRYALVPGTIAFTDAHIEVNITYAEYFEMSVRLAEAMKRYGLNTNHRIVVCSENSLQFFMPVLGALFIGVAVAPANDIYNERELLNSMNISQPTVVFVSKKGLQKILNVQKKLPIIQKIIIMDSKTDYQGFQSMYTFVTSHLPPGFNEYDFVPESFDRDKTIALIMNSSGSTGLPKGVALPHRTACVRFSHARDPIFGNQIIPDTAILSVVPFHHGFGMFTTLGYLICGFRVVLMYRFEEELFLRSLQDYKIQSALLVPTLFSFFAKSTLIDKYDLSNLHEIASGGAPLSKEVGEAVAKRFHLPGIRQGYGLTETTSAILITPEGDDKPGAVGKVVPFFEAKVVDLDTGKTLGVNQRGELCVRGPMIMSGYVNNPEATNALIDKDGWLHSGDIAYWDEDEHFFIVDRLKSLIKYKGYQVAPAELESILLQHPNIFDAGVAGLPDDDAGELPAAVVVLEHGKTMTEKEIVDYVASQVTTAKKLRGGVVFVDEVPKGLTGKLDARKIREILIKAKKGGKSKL
FLuc act counter: affects firefly luciferase, flagging false hits in luciferase stimulation screens. 200,000 tested, under 10 active. P08659. activation factor at 10 µM. ATPlite luciferase biochemical, luminescence, 10 min; 0 = ATP-free wells, 1 = DMSO control;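 active = luciferase activation factor, scaled between plate controls, of at least 2 with compound at 10 µM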
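Assay system: Luciferase/luciferin reagent mix; Medium: PBS as buffer for the ATP substrate; Dosing: test compounds dosed from 2 mM stocks in 100% DMSO; Times: 10 min, room temperature; Signal: luminescence from luciferase reaction; Read-out: luciferase activation; Controls: No-ATP low control, compound-free enzyme-plus-ATP high control.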
PPC-1+TRAIL kill: kills PPC-1 cancer cells in the presence of TRAIL; PPC-1 cells + TRAIL, ATPLite viability luminescence; cell killing (% activity), % at 4 µM or 5 µM; hit rate 0.41% among 220,000; AID 1443;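 active = cell killing above 50% in the first pass at 4 µM, then a duplicate retest at 5 µM averaging 50% or more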
iPSC survival up: enhancers of human iPSC single-cell survival; hiPSC single-cell survival, ATPlite luminescence; 100% = ROCK inhibitor wells, 0% = DMSO; survival enhancement, % at 20 µM; hit rate 0.044% among 360,000; in the data active = survival enhancement above about 18%;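 note: cells exposed to compounds for 16 hours before the ATP read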
PPC-1 tox: PPC-1 cell cytotoxicity; shares compounds with PPC-1+TRAIL kill; PPC-1 viability, ATPlite luminescence, overnight; cytotoxicity, % at 5 µM; hit rate 50% among 1,200;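 active = reconfirmed compounds whose average cytotoxicity reaches 50% or more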
Hits are given with their value; - = inactive; . = no result shown. Hits are enriched below; roughly 1.8% of the tested compounds scored in any of these assays.

SMILES | C8 TRAIL sens | beta cell repl | FLuc inh counter | FLuc act counter | PPC-1+TRAIL kill | iPSC survival up | others
Cc1ccc(S(=O)(=O)CC(=O)c2cc(C)c(OC(=O)N(C)C)c(C)c2)cc1 | - | - | - | - | - | -
Cc1cc(/C=C2\C(=O)NC(=O)N(C)C2=O)c(C)n1-c1ccc2c(c1)OCO2 | - | - | 61 | - | - | -
COc1ccc(C(c2ccc(OC)cc2)C(Cl)(Cl)Cl)cc1 | - | - | . | . | . | -
O=C(c1ccccc1)C(Cc1ccccc1)N1CCOCC1 (stereo not given) | - | . | . | . | . | -
Cc1cc(C=C2C(=O)NC(=S)NC2=O)c(C)n1-c1ccc2c(c1)OCO2 | - | - | - | - | - | -
COc1cccc2c1C(=O)c1c(O)c3c(c(O)c1C2=O)CC(O)(C(C)=NO)CC3OC1CC(N)C(O)C(C)O1 (stereo not given) | 53 | . | . | . | . | -
C=CCn1c(O)c(C(C)=NCc2cc(OC)cc(OC)c2)c(=O)[nH]c1=O | 82 | - | - | - | - | -
C/C=C(\C)C(=O)OC1C(C)=C2C(C1OC(=O)CCCCC)C(C)(OC(C)=O)CC(OC(=O)CCC)C1(O)C2OC(=O)C1(C)O (stereo not given) | . | - | . | . | 57 | . | PPC-1 tox=54
Cc1cc(C=C2C(=O)NC(=O)NC2=O)c(C)n1-c1ccc2c(c1)OCO2 | - | - | 56 | - | - | -
CN(C)c1ccc(-[n+]2c(-c3ccccc3)cc(-c3ccccc3)cc2-c2ccccc2)cc1 | - | - | - | - | - | - | PPC-1 tox=-
Cc1ccc(-c2cc(-c3ccc(C)cc3)[n+](-c3ccccc3)c(-c3ccc(C)cc3)c2)cc1 | 71 | - | . | . | . | -
O=[N+]([O-])c1ccc(N2CCOCC2)c2c1no[n+]2[O-] | 94 | . | . | . | . | -
O=P(NC1CCCCC1)(Oc1ccccc1)Oc1ccccc1 | - | . | . | . | . | -
CC(=O)OCC12CC(OC(=O)CC(C)C)C(C)=CC1OC1C(O)C(OC(C)=O)C2(C)C12CO2 (stereo not given) | 57 | . | . | . | . | -
O/N=C1/C(=C\c2ccccc2)N2CCC1CC2 | - | - | - | - | - | -
CCOC(=O)c1cccc(-[n+]2c(-c3ccccc3)cc(-c3ccccc3)cc2-c2ccccc2)c1 | 58 | - | . | . | . | -
CCC(=O)Nc1cc(C(=O)N2CCC3(CC2)OCCO3)ccc1S(=O)(=O)c1ccc(C)cc1 | - | - | - | - | - | -
CC1=C(O)C(=O)C=C2C1=CC=C1C2(C)CCC2(C)C3CC(C)(C(=O)O)CCC3(C)CCC12C (stereo not given) | 89 | . | . | . | . | -
Cc1cc(OCC(=O)NC(Cc2ccc(Cl)cc2)C(=O)O)c2c3c(c(=O)oc2c1)CCCC3 (stereo not given) | - | - | . | . | . | -
C[C@H]1O[C@@H](OC2CC[C@]3(C=O)[C@H]4CC[C@]5(C)[C@@H](C6=CC(=O)OC6)CC[C@]5(O)[C@@H]4CC[C@]3(O)C2)CC2OC(C)(C)OC21 (stereo not given in full) | 48 | . | . | . | . | -
CCCCN=C[C@]12CCC(O)CC1(O)CCC1[C@@H]2CC[C@]2(C)[C@H](C3C=CC(=O)O3)CCC12O (stereo not given in full) | - | - | . | . | . | -
Cc1ccc(-c2cc(-c3ccc(C)cc3)[n+](-c3ccc(C(=O)[O-])cc3)c(-c3ccc(C)cc3)c2)cc1 | - | - | . | . | . | -
O=c1[nH]c(=S)[nH]c(O)c1N=Nc1ccc2c(c1)OCO2 | - | - | 53 | - | - | -
CC12CCC3C(CCC4(O)CC(O)CCC34C=O)C1(O)CCC2C1=CC(=O)OC1 (stereo not given) | 69 | . | . | . | . | -
CC12CC[C@H]3[C@@H](CCC4(O)C[C@H](O)CCC34/C=N/NC(=O)c3ccccc3Cl)C1(O)CCC2C1=CC(=O)OC1 (stereo not given in full) | - | - | . | . | - | -
SMILES | C8 TRAIL sens | beta cell repl | FLuc inh counter | FLuc act counter | PPC-1+TRAIL kill | iPSC survival up | others
Cc1cc(/C=C2/C(=O)NC(=O)N(C)C2=O)c(C)n1-c1ccccc1 | - | - | 62 | - | - | -
O=c1[nH]c(=S)[nH]c(O)c1N=Nc1ccc2c(c1)OCCO2 | 56 | - | . | . | 74 | - | PPC-1 tox=73
CC#CP(=O)(OC)C(O)(CF)c1ccccc1 (stereo not given) | - | - | - | - | - | -
c1ccc(-c2cc(-c3ccccc3)[n+](-c3ccccc3)c(-c3ccccc3)c2)cc1 | 75 | - | . | . | - | - | PPC-1 tox=-
C[C@H]1O[C@@H](O[C@H]2[C@@H](O)C[C@H](O[C@H]3[C@@H](O)C[C@H](O[C@H]4CC[C@@]5(C)[C@H](CC[C@@H]6[C@@H]5CC[C@]5(C)[C@@H](C7=CC(=O)OC7)CC[C@]65O)C4)O[C@@H]3C)O[C@@H]2C)C[C@H](O)[C@@H]1O | . | . | - | - | 74 | . | PPC-1 tox=73
CCOC(=O)c1c(C)n(Cc2ccccc2)c2ccc(OCC(O)CN3C(=O)CNC3=O)cc12 (stereo not given) | - | - | - | - | - | - | PPC-1 tox=-
Cc1ccc(-c2cc(-c3ccccc3)cc(-c3ccccc3)[n+]2-c2ccccc2)cc1 | 91 | - | . | . | . | -
O=c1[nH]c(O)c(N=Nc2ccc(S(=O)(=O)N3CCOCC3)cc2)c(=O)[nH]1 | - | - | - | - | - | -
O=c1[nH]c(O)c(N=Nc2ccc3c(c2)OCCO3)c(=O)[nH]1 | - | - | 69 | - | - | -
COc1cccc(N=Nc2c(O)[nH]c(=S)[nH]c2=O)c1 | - | - | . | . | - | -
CCCCn1nnnc1C(CCc1ccccc1)N1CCC2(CC1)C(=O)NCN2c1ccccc1 (stereo not given) | - | . | . | . | . | -
Cc1cccc(C)c1-n1nnnc1C(C1CC1)N1CCC2(CC1)C(=O)NCN2c1ccccc1 (stereo not given) | - | . | . | . | . | -
Cc1ccsc1CNCCc1ccccc1F | - | - | . | . | . | -
Cc1ccc(C(O)(C(=O)OC(C)C)C(O)c2ccccc2)cc1 (stereo not given) | - | . | . | . | . | .
c1cc(C2N3CCCN2CC3)ccn1 (stereo not given) | - | - | . | . | - | -
C[C@@H]1O[C@@H](O[C@H]2C[C@@H](O)[C@]3(CO)[C@H]4[C@H](O)C[C@]5(C)[C@@H](C6=CC(=O)OC6)CC[C@]5(O)[C@@H]4CC[C@]3(O)C2)[C@H](O)[C@H](O)[C@H]1O | - | - | - | - | 74 | - | PPC-1 tox=76
Cc1cc(C(=O)CS(=O)(=O)c2ccccc2)cc(C)c1OC(=O)N(C)C | - | - | 78 | - | - | -
S=C(NCCc1ccccc1)N1Cc2cc(N3CCCCC3)ccc2-n2nncc2C1 | - | . | . | . | . | -
CCOc1ccc(-c2c(C)n(-c3ccc(OCC)cc3)c3[n+]2CCCCC3)cc1 | 52 | - | . | . | - | -
O=c1[nH]c(=S)n(-c2ccccc2)c(O)c1C=NCCN1CCNCC1 | - | - | . | . | . | -

Source: PubChem BioAssay (Sanford-Burnham Center for Chemical Genomics)
